Data taken from ChEMBL document CHEMBL1649319, “In vitro antifungal activities of isavuconazole and comparators against rare yeast pathogens” (2010).
In brackets after ≈: the same amount, converted by molar mass.

Key:
Assay type in all cases: functional
Rhodotorula mucilaginosa [1] = test: Antifungal activity against Rhodotorula mucilaginosa after 7 days by Etest; settings: 168 h
[2] = Antifungal activity against Trichosporon domesticum after 48 hrs by broth microdilution method; settings: Apiotrichum domesticum
How it was run: (§1)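 CLSI M27-A3 broth microdilution. Isolates were identified by ITS1-5.8S-ITS2 sequencing, kept at −70°C in sterile water, and revived on potato dextrose or Sabouraud agar. Drug ranges in wells were 0.015–16 or 0.125–128 μg/ml, depending on the agent. Plates were incubated at 35°C and MICs read visually at 48 h. QC strains were C. krusei ATCC 6258 and C. parapsilosis ATCC 22019.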

Magnusiomyces capitatus [3] = test: Antifungal activity against Dipodascus capitatus after 3 days by broth microdilution method; settings: 72 h
Trichosporon inkin [4] = test: Antifungal activity against Trichosporon inkin after 48 hrs by Etest
How it was run: (§2)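 Etest on 2% glucose-RPMI agar. Yeast suspensions were swabbed across the plates and strips applied, then incubated at 35°C for 48 h. MIC was the lowest concentration where the elliptical inhibition zone border met the strip scale. Each reading was raised to the next 2-fold dilution on the CLSI scale and converted to log2. Isolates were revived from −70°C stocks on potato dextrose or Sabouraud agar.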

Trichosporon [5] = test: Antifungal activity against Trichosporon sp. after 4 days by Etest; settings: 96 h
[6] = Antifungal activity against Trichosporon jirovecii after 48 hrs by broth microdilution method; settings: Cutaneotrichosporon jirovecii; how it was run: as §1
[7] = tested on: Cutaneotrichosporon mucoides; test: Antifungal activity against Trichosporon mucoides assessed as percent susceptible isolates after 48 hrs by broth microdilution method
How it was run: (§3)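 Broth microdilution MICs (CLSI, 35°C, visual read at 48 h) were sorted into categories using CLSI M27-A3 triazole breakpoints. Susceptible was ≤1 or ≤8 μg/ml, SDD was 2 or 16–32 μg/ml, and resistant was ≥4 or ≥64 μg/ml, depending on the agent. Each category is the percentage of isolates falling in it.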

Saccharomyces cerevisiae [8] = test: Antifungal activity against Saccharomyces cerevisiae after 48 hrs by broth microdilution method; how it was run: as §1
[9] = Antifungal activity against Trichosporon jirovecii after 48 hrs by Etest; settings: Cutaneotrichosporon jirovecii; how it was run: as §2
Saccharomyces cerevisiae [10] = test: Antifungal activity against Saccharomyces cerevisiae after 48 hrs by Etest; how it was run: as §2
[11] = Antifungal activity against Trichosporon domesticum after 48 hrs by Etest; settings: Apiotrichum domesticum; how it was run: as §2
Rhodotorula mucilaginosa [12] = test: Antifungal activity against Rhodotorula mucilaginosa after 48 hrs by broth microdilution method; how it was run: as §1
Rhodotorula mucilaginosa [13] = test: Antifungal activity against Rhodotorula mucilaginosa after 48 hrs by Etest; how it was run: as §2
[14] = tested on: Cutaneotrichosporon mucoides; test: Antifungal activity against Trichosporon mucoides after 48 hrs by broth microdilution method; how it was run: as §1
Rhodotorula mucilaginosa [15] = test: Antifungal activity against Rhodotorula mucilaginosa after 7 days by broth microdilution method; settings: 168 h
[16] = tested on: Cutaneotrichosporon mucoides; test: Antifungal activity against Trichosporon mucoides after 48 hrs by Etest; how it was run: as §2
Trichosporon asahii [17] = test: Antifungal activity against Trichosporon asahii after 48 hrs by Etest; how it was run: as §2
Magnusiomyces capitatus [18] = test: Antifungal activity against Dipodascus capitatus after 4 days by Etest; settings: 96 h
Magnusiomyces capitatus [19] = test: Antifungal activity against Dipodascus capitatus after 48 hrs by broth microdilution method; how it was run: as §1
Magnusiomyces capitatus [20] = test: Antifungal activity against Dipodascus capitatus after 48 hrs by Etest; how it was run: as §2
[21] = tested on: Cutaneotrichosporon mucoides; test: Antifungal activity against Trichosporon mucoides assessed as percent susceptible/dose-dependent isolates after 48 hrs by broth microdilution method; how it was run: as §3
Trichosporon inkin [22] = test: Antifungal activity against Trichosporon inkin after 48 hrs by broth microdilution method; how it was run: as §1
Trichosporon [23] = test: Antifungal activity against Trichosporon sp. after 3 days by broth microdilution method; settings: 72 h
Trichosporon asahii [24] = test: Antifungal activity against Trichosporon asahii after 48 hrs by broth microdilution method; how it was run: as §1
Saccharomyces cerevisiae [25] = test: Antifungal activity against Saccharomyces cerevisiae after 5 days by broth microdilution method; settings: 120 h

## C[C@@H](c1nc(-c2ccc(C#N)cc2)cs1)[C@](O)(Cn1cncn1)c1cc(F)ccc1F [ISAVUCONAZOLE]
Rhodotorula mucilaginosa [1]
  MIC50: 1 µg/mL (≈ 2.29 µM)
  MIC90: 4 µg/mL (≈ 9.14 µM)
[2]
  MIC50: 0.06 µg/mL (≈ 0.137 µM)
  MIC90: 0.5 µg/mL (≈ 1.14 µM)
Magnusiomyces capitatus [3]
  MIC50: 0.06 µg/mL (≈ 0.137 µM)
  MIC90: 0.5 µg/mL (≈ 1.14 µM)
Trichosporon inkin [4]
  MIC50: 0.06 µg/mL (≈ 0.137 µM)
  MIC90: 0.125 µg/mL (≈ 0.286 µM)
Trichosporon [5]
  MIC50: 0.06 µg/mL (≈ 0.137 µM)
  MIC90: 0.125 µg/mL (≈ 0.286 µM)
[6]
  MIC50: 0.06 µg/mL (≈ 0.137 µM)
  MIC90: 0.5 µg/mL (≈ 1.14 µM)
[7]
  MIC50: 0.06 µg/mL (≈ 0.137 µM)
  MIC90: 0.5 µg/mL (≈ 1.14 µM)
Saccharomyces cerevisiae [8]
  MIC50: 0.03 µg/mL (≈ 0.0686 µM)
  MIC90: 0.5 µg/mL (≈ 1.14 µM)
[9]
  MIC50: 0.06 µg/mL (≈ 0.137 µM)
  MIC90: 0.125 µg/mL (≈ 0.286 µM)
Saccharomyces cerevisiae [10]
  MIC50: 0.125 µg/mL (≈ 0.286 µM)
  MIC90: 0.5 µg/mL (≈ 1.14 µM)
[11]
  MIC50: 0.06 µg/mL (≈ 0.137 µM)
  MIC90: 0.125 µg/mL (≈ 0.286 µM)
Rhodotorula mucilaginosa [12]
  MIC50: 0.5 µg/mL (≈ 1.14 µM)
  MIC90: 2 µg/mL (≈ 4.57 µM)
Rhodotorula mucilaginosa [13]
  MIC50: 1 µg/mL (≈ 2.29 µM)
  MIC90: 4 µg/mL (≈ 9.14 µM)
[14]
  MIC50: 0.06 µg/mL (≈ 0.137 µM)
  MIC90: 0.5 µg/mL (≈ 1.14 µM)
Rhodotorula mucilaginosa [15]
  MIC50: 0.5 µg/mL (≈ 1.14 µM)
  MIC90: 2 µg/mL (≈ 4.57 µM)
[16]
  MIC50: 0.06 µg/mL (≈ 0.137 µM)
  MIC90: 0.125 µg/mL (≈ 0.286 µM)
Trichosporon asahii [17]
  MIC50: 0.06 µg/mL (≈ 0.137 µM)
  MIC90: 0.125 µg/mL (≈ 0.286 µM)
Magnusiomyces capitatus [18]
  MIC50: 0.125 µg/mL (≈ 0.286 µM)
  MIC90: 1 µg/mL (≈ 2.29 µM)
Magnusiomyces capitatus [19]
  MIC50: 0.06 µg/mL (≈ 0.137 µM)
  MIC90: 0.5 µg/mL (≈ 1.14 µM)
Magnusiomyces capitatus [20]
  MIC50: 0.125 µg/mL (≈ 0.286 µM)
  MIC90: 1 µg/mL (≈ 2.29 µM)
[21]
  MIC50: 0.06 µg/mL (≈ 0.137 µM)
  MIC90: 0.5 µg/mL (≈ 1.14 µM)
Trichosporon inkin [22]
  MIC50: 0.06 µg/mL (≈ 0.137 µM)
  MIC90: 0.5 µg/mL (≈ 1.14 µM)
Trichosporon [23]
  MIC50: 0.06 µg/mL (≈ 0.137 µM)
  MIC90: 0.5 µg/mL (≈ 1.14 µM)
Trichosporon asahii [24]
  MIC50: 0.06 µg/mL (≈ 0.137 µM)
  MIC90: 0.5 µg/mL (≈ 1.14 µM)
Saccharomyces cerevisiae [25]
  MIC50: 0.03 µg/mL (≈ 0.0686 µM)
  MIC90: 0.5 µg/mL (≈ 1.14 µM)

## C[C@@H](c1ncncc1F)[C@](O)(Cn1cncn1)c1ccc(F)cc1F [VORICONAZOLE]
Rhodotorula mucilaginosa [1]
  MIC50: > 16 µg/mL
  MIC90: > 16 µg/mL
[2]
  MIC50: 0.06 µg/mL (≈ 0.172 µM)
  MIC90: 0.25 µg/mL (≈ 0.716 µM)
Magnusiomyces capitatus [3]
  MIC50: 0.06 µg/mL (≈ 0.172 µM)
  MIC90: 0.25 µg/mL (≈ 0.716 µM)
Trichosporon inkin [4]
  MIC50: 0.03 µg/mL (≈ 0.0859 µM)
  MIC90: 0.125 µg/mL (≈ 0.358 µM)
Trichosporon [5]
  MIC50: 0.03 µg/mL (≈ 0.0859 µM)
  MIC90: 0.125 µg/mL (≈ 0.358 µM)
[6]
  MIC50: 0.06 µg/mL (≈ 0.172 µM)
  MIC90: 0.25 µg/mL (≈ 0.716 µM)
[7]
  MIC50: 0.06 µg/mL (≈ 0.172 µM)
  MIC90: 0.25 µg/mL (≈ 0.716 µM)
Saccharomyces cerevisiae [8]
  MIC50: 0.125 µg/mL (≈ 0.358 µM)
  MIC90: 0.25 µg/mL (≈ 0.716 µM)
[9]
  MIC50: 0.03 µg/mL (≈ 0.0859 µM)
  MIC90: 0.125 µg/mL (≈ 0.358 µM)
Saccharomyces cerevisiae [10]
  MIC50: 0.03 µg/mL (≈ 0.0859 µM)
  MIC90: 0.125 µg/mL (≈ 0.358 µM)
[11]
  MIC50: 0.03 µg/mL (≈ 0.0859 µM)
  MIC90: 0.125 µg/mL (≈ 0.358 µM)
Rhodotorula mucilaginosa [12]
  MIC50: 2 µg/mL (≈ 5.73 µM)
  MIC90: 8 µg/mL (≈ 22.9 µM)
Rhodotorula mucilaginosa [13]
  MIC50: > 16 µg/mL
  MIC90: > 16 µg/mL
[14]
  MIC50: 0.06 µg/mL (≈ 0.172 µM)
  MIC90: 0.25 µg/mL (≈ 0.716 µM)
Rhodotorula mucilaginosa [15]
  MIC50: 2 µg/mL (≈ 5.73 µM)
  MIC90: 8 µg/mL (≈ 22.9 µM)
[16]
  MIC50: 0.03 µg/mL (≈ 0.0859 µM)
  MIC90: 0.125 µg/mL (≈ 0.358 µM)
Trichosporon asahii [17]
  MIC50: 0.03 µg/mL (≈ 0.0859 µM)
  MIC90: 0.125 µg/mL (≈ 0.358 µM)
Magnusiomyces capitatus [18]
  MIC50: 0.03 µg/mL (≈ 0.0859 µM)
  MIC90: 0.06 µg/mL (≈ 0.172 µM)
Magnusiomyces capitatus [19]
  MIC50: 0.06 µg/mL (≈ 0.172 µM)
  MIC90: 0.25 µg/mL (≈ 0.716 µM)
Magnusiomyces capitatus [20]
  MIC50: 0.03 µg/mL (≈ 0.0859 µM)
  MIC90: 0.06 µg/mL (≈ 0.172 µM)
[21]
  MIC50: 0.06 µg/mL (≈ 0.172 µM)
  MIC90: 0.25 µg/mL (≈ 0.716 µM)
Trichosporon inkin [22]
  MIC50: 0.06 µg/mL (≈ 0.172 µM)
  MIC90: 0.25 µg/mL (≈ 0.716 µM)
Trichosporon [23]
  MIC50: 0.06 µg/mL (≈ 0.172 µM)
  MIC90: 0.25 µg/mL (≈ 0.716 µM)
Trichosporon asahii [24]
  MIC50: 0.06 µg/mL (≈ 0.172 µM)
  MIC90: 0.25 µg/mL (≈ 0.716 µM)
Saccharomyces cerevisiae [25]
  MIC50: 0.125 µg/mL (≈ 0.358 µM)
  MIC90: 0.25 µg/mL (≈ 0.716 µM)
